Experimental data reported in ChEMBL document CHEMBL3616442, “Unconventional Knoevenagel-type indoles: Synthesis and cell-based studies for the identification of pro-apoptotic agents” (Eur J Med Chem, 2015).

Legend:
Type in all cases: functional
K562 = experiment: Growth inhibition of human K562 cells after 48 hrs by sulforhodamine B assay; conditions: K562, 48 h
Summary of the method: (§1)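 NCI 60-cell-line screen. Compounds tested at five 10-fold dilutions from 10^-4 to 10^-8 M. Cells exposed for the last 48 h of a 72 h incubation, growth estimated by sulforhodamine B protein assay. GI50 is the concentration giving 50% growth inhibition. Values beyond the tested range are expressed as greater or lesser than the extreme concentration.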

[1] = Growth inhibition of human MOLT4 cells after 48 hrs by sulforhodamine B assay; conditions: MOLT-4, 48 h; summary of the method: as §1
[2] = Growth inhibition of human RPMI8226 cells after 48 hrs by sulforhodamine B assay; conditions: RPMI-8226, 48 h
SR = experiment: Growth inhibition of human SR cells after 48 hrs by sulforhodamine B assay
A549 = experiment: Growth inhibition of human A549 cells after 48 hrs by sulforhodamine B assay; conditions: A549, 48 h; summary of the method: as §1
[3] = Growth inhibition of human EKVX cells after 48 hrs by sulforhodamine B assay; summary of the method: as §1
HOP-62 = experiment: Growth inhibition of human HOP62 cells after 48 hrs by sulforhodamine B assay; conditions: HOP-62, 48 h; summary of the method: as §1
[4] = Growth inhibition of human HOP92 cells after 48 hrs by sulforhodamine B assay; conditions: HOP-92, 48 h; summary of the method: as §1
NCI-H226 = experiment: Growth inhibition of human NCI-H226 cells after 48 hrs by sulforhodamine B assay; conditions: NCI-H226, 48 h; summary of the method: as §1
NCI-H322M = experiment: Growth inhibition of human NCI-H322M cells after 48 hrs by sulforhodamine B assay; summary of the method: as §1
NCI-H460 = experiment: Growth inhibition of human NCI-H460 cells after 48 hrs by sulforhodamine B assay; conditions: NCI-H460, 48 h; summary of the method: as §1
NCI-H522 = experiment: Growth inhibition of human NCI-H522 cells after 48 hrs by sulforhodamine B assay; conditions: NCI-H522, 48 h; summary of the method: as §1
[5] = Growth inhibition of human COLO205 cells after 48 hrs by sulforhodamine B assay; conditions: COLO 205, 48 h; summary of the method: as §1
[6] = Growth inhibition of human HCC2998 cells after 48 hrs by sulforhodamine B assay; conditions: HCC 2998, 48 h; summary of the method: as §1
HT-29 = experiment: Growth inhibition of human HT-29 cells after 48 hrs by sulforhodamine B assay; conditions: HT-29, 48 h; summary of the method: as §1
SF-268 = experiment: Growth inhibition of human SF268 cells after 48 hrs by sulforhodamine B assay; conditions: SF-268, 48 h
[7] = Growth inhibition of human SF295 cells after 48 hrs by sulforhodamine B assay; conditions: SF-295, 48 h
[8] = Growth inhibition of human SF539 cells after 48 hrs by sulforhodamine B assay; conditions: SF-539, 48 h
SNB-19 = experiment: Growth inhibition of human SNB19 cells after 48 hrs by sulforhodamine B assay; conditions: SNB-19, 48 h
SNB-75 = experiment: Growth inhibition of human SNB75 cells after 48 hrs by sulforhodamine B assay; conditions: SNB-75, 48 h
[9] = Growth inhibition of human LOXIMVI cells after 48 hrs by sulforhodamine B assay; conditions: LOX IMVI; summary of the method: as §1
Malme-3M = experiment: Growth inhibition of human MALME-3M cells after 48 hrs by sulforhodamine B assay; summary of the method: as §1
M14 = experiment: Growth inhibition of human M14 cells after 48 hrs by sulforhodamine B assay; conditions: M14, 48 h; summary of the method: as §1
SK-MEL-2 = experiment: Growth inhibition of human SK-MEL-2 cells after 48 hrs by sulforhodamine B assay; conditions: SK-MEL-2, 48 h
SK-MEL-28 = experiment: Growth inhibition of human SK-MEL-28 cells after 48 hrs by sulforhodamine B assay; conditions: SK-MEL-28, 48 h
SK-MEL-5 = experiment: Growth inhibition of human SK-MEL-5 cells after 48 hrs by sulforhodamine B assay; conditions: SK-MEL-5, 48 h
UACC-257 = experiment: Growth inhibition of human UACC257 cells after 48 hrs by sulforhodamine B assay; conditions: UACC-257, 48 h
UACC-62 = experiment: Growth inhibition of human UACC62 cells after 48 hrs by sulforhodamine B assay; conditions: UACC-62, 48 h
IGROV-1 = experiment: Growth inhibition of human IGROV1 cells after 48 hrs by sulforhodamine B assay; conditions: IGROV-1, 48 h; summary of the method: as §1
OVCAR-3 = experiment: Growth inhibition of human OVCAR3 cells after 48 hrs by sulforhodamine B assay; conditions: OVCAR-3, 48 h; summary of the method: as §1
OVCAR-5 = experiment: Growth inhibition of human OVCAR5 cells after 48 hrs by sulforhodamine B assay; conditions: OVCAR-5, 48 h
OVCAR-8 = experiment: Growth inhibition of human OVCAR8 cells after 48 hrs by sulforhodamine B assay; conditions: OVCAR-8, 48 h
[10] = Growth inhibition of human NCI-ADR-RES cells after 48 hrs by sulforhodamine B assay; summary of the method: as §1
786-0 = experiment: Growth inhibition of human 786-0 cells after 48 hrs by sulforhodamine B assay; conditions: 786-0, 48 h; summary of the method: as §1
A498 = experiment: Growth inhibition of human A498 cells after 48 hrs by sulforhodamine B assay; conditions: A498, 48 h; summary of the method: as §1
CAKI-1 = experiment: Growth inhibition of human CAKI-1 cells after 48 hrs by sulforhodamine B assay; conditions: CAKI-1, 48 h; summary of the method: as §1
[11] = Growth inhibition of human RXF393 cells after 48 hrs by sulforhodamine B assay; conditions: RXF 393, 48 h
TK-10 = experiment: Growth inhibition of human TK10 cells after 48 hrs by sulforhodamine B assay; conditions: TK-10, 48 h
UO-31 = experiment: Growth inhibition of human UO31 cells after 48 hrs by sulforhodamine B assay; conditions: UO-31, 48 h
PC-3 = experiment: Growth inhibition of human PC3 cells after 48 hrs by sulforhodamine B assay; conditions: PC-3, 48 h
DU-145 = experiment: Growth inhibition of human DU145 cells after 48 hrs by sulforhodamine B assay; conditions: DU-145, 48 h; summary of the method: as §1
MCF7 = experiment: Growth inhibition of human MCF7 cells after 48 hrs by sulforhodamine B assay; conditions: MCF7, 48 h; summary of the method: as §1
[12] = Growth inhibition of human Hs 578T cells after 48 hrs by sulforhodamine B assay; summary of the method: as §1
[13] = Growth inhibition of human BT549 cells after 48 hrs by sulforhodamine B assay; conditions: BT-549, 48 h; summary of the method: as §1
T47D = experiment: Growth inhibition of human T47D cells after 48 hrs by sulforhodamine B assay
MDA-MB-468 = experiment: Growth inhibition of human MDA-MB-468 cells after 48 hrs by sulforhodamine B assay; conditions: MDA-MB-468, 48 h; summary of the method: as §1

`CCOC(=O)C(=Cc1c(-c2ccccc2)[nH]c2ccccc12)C(=O)OCC` gave a GI50 (K562) of 3.6 µM, a GI50 [1] of 3.9 µM and a GI50 [2] of 0.219 µM. For the same compound, the GI50 (SR) was 2.1 µM, the GI50 (A549) was 6.4 µM and the GI50 [3] was 12.4 µM. For the same compound, the GI50 (HOP-62) was 5.5 µM, the GI50 [4] was 8.8 µM and the GI50 (NCI-H226) was 11.4 µM. The GI50 (NCI-H322M) was 12.7 µM, the GI50 (NCI-H460) was 3.8 µM and the GI50 (NCI-H522) was 3.4 µM. It also gave a GI50 [5] of 4.9 µM, a GI50 [6] of 10.1 µM and a GI50 (HT-29) of 4.6 µM. It also gave a GI50 (SF-268) of 6.8 µM, a GI50 [7] of 7.6 µM and a GI50 [8] of 14.5 µM. For the same compound, the GI50 (SNB-19) was 23.9 µM, the GI50 (SNB-75) was 7 µM and the GI50 [9] was 5.6 µM. The GI50 (Malme-3M) was 8.9 µM, the GI50 (M14) was 4.2 µM and the GI50 (SK-MEL-2) was 4.7 µM. The GI50 (SK-MEL-28) was 7.7 µM, the GI50 (SK-MEL-5) was 3.8 µM and the GI50 (UACC-257) was 7.5 µM. For the same compound, the GI50 (UACC-62) was 4.6 µM, the GI50 (IGROV-1) was 5.7 µM and the GI50 (OVCAR-3) was 4.2 µM. The GI50 (OVCAR-5) was 18.5 µM, the GI50 (OVCAR-8) was 4.1 µM and the GI50 [10] was 2.9 µM. The GI50 (786-0) was 12.9 µM, the GI50 (A498) was 16.9 µM and the GI50 (CAKI-1) was 10.3 µM. For the same compound, the GI50 [11] was 3.7 µM, the GI50 (TK-10) was 13.6 µM and the GI50 (UO-31) was 4 µM. For the same compound, the GI50 (PC-3) was 3.3 µM, the GI50 (DU-145) was 9.7 µM and the GI50 (MCF7) was 4.5 µM. The GI50 [12] was 3.8 µM, the GI50 [13] was 5.3 µM and the GI50 (T47D) was 2.7 µM. The GI50 (MDA-MB-468) was 3.1 µM.

In the case of `COc1ccc(-c2[nH]c3ccc(OC)cc3c2/C=C(\C#N)S(=O)(=O)c2ccccc2)cc1`, the GI50 (K562) is reported as 0.508 µM, the GI50 [1] is reported as 0.765 µM and the GI50 [2] is reported as 1.3 µM. The GI50 (SR) was 0.305 µM, the GI50 (A549) was 2.8 µM and the GI50 [3] was 3.3 µM. For the same compound, the GI50 (HOP-62) was 3.1 µM, the GI50 [4] was 0.698 µM and the GI50 (NCI-H226) was 3.7 µM. For the same compound, the GI50 (NCI-H322M) was 4.3 µM, the GI50 (NCI-H460) was 0.687 µM and the GI50 (NCI-H522) was 1.7 µM. The GI50 [5] was 0.396 µM, the GI50 [6] was 2 µM and the GI50 (HT-29) was 0.435 µM. It also gave a GI50 (SF-268) of 1.6 µM, a GI50 [7] of 0.76 µM and a GI50 [8] of 0.51 µM. It also gave a GI50 (SNB-19) of 3.2 µM, a GI50 (SNB-75) of 0.612 µM and a GI50 [9] of 1.2 µM. The GI50 (Malme-3M) was 3.2 µM, the GI50 (M14) was 0.5 µM and the GI50 (SK-MEL-2) was 9 µM. For the same compound, the GI50 (SK-MEL-28) was 0.787 µM, the GI50 (SK-MEL-5) was 0.319 µM and the GI50 (UACC-257) was 46.1 µM. It also gave a GI50 (UACC-62) of 0.66 µM, a GI50 (IGROV-1) of 10.6 µM and a GI50 (OVCAR-3) of 0.359 µM. For the same compound, the GI50 (OVCAR-5) was 4.6 µM, the GI50 (OVCAR-8) was 3.1 µM and the GI50 [10] was 0.494 µM. For the same compound, the GI50 (786-0) was 2.1 µM, the GI50 (CAKI-1) was 4.2 µM and the GI50 (TK-10) was 5 µM. The GI50 (UO-31) was 3.1 µM, the GI50 (PC-3) was 0.534 µM and the GI50 (DU-145) was 0.875 µM. The GI50 (MCF7) was 0.851 µM, the GI50 [12] was 0.538 µM and the GI50 [13] was 4.8 µM. It also gave a GI50 (T47D) of 0.905 µM and a GI50 (MDA-MB-468) of 1.3 µM.
